Assay results published in ChEMBL document CHEMBL4422642, “Antiproliferative and Antimigratory Effects of a Novel YAP-TEAD Interaction Inhibitor Identified Using in Silico Molecular Docking” (J Med Chem, 2019).
The source made the active and inactive calls. The rule behind the calls is not given here.

What was measured:
[1] = target: T1, Transcriptional enhancer factor TEF-1 (Homo sapiens, UniProt P28347); assay: Binding affinity to TEAD1 (194 to 411 residues) (unknown origin) by ITC assay
In short: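 Isothermal titration calorimetry with purified recombinant TEAD1 (residues 194–411). The GST tag was removed by PreScission protease cleavage at 4 °C for 18 h, glutathione was removed by dialysis against PBS, and free GST was removed with glutathione resin.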

[2] = target: T1, Transcriptional enhancer factor TEF-1; assay: Binding affinity to TEAD1 (194 to 411 residues) (unknown origin) by NMR analysis
In short: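 STD NMR at 700 MHz in PBS pH 7.4 containing 60% D2O, with about 20 μM TEAD1 and 2 mM compound. Saturation time 7 s; on-resonance 0.85 ppm, off-resonance −28 ppm; eight scans. Blank runs without protein or ligand were included.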

HeLa [3] = assay: Inhibition of TEAD in human HeLa cells assessed as reduction in CTGF m-RNA expression incubated for 2 hrs followed by compound wash out and re-treatment for 4 hrs by NanoGlo assay; assay type: cell-based
[4] = target: Transcriptional enhancer factor TEF-5 (Homo sapiens, UniProt Q99594); assay: Inhibition of Gal4-fused TEAD3 (unknown origin) interaction with YAP expressed in human HeLa cells assessed as basal transcriptional activity level up to 100 uM after 6 hrs by nanoluciferase reporter gene assay; assay type: cell-based
Chain of Transcriptional enhancer factor TEF-5 (Q99594 whole entry, the tested form may be a part): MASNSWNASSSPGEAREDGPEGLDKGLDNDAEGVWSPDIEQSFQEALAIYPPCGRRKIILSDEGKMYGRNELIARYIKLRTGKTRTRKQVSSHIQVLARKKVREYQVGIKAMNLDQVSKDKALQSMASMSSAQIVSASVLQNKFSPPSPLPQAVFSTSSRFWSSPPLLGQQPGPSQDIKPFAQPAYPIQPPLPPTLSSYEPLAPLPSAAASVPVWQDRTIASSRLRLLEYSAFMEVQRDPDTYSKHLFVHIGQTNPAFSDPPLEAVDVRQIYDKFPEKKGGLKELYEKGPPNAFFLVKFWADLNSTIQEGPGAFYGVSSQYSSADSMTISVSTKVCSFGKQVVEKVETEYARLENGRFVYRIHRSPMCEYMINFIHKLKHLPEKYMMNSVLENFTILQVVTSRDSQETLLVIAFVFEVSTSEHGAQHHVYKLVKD

[5] = target: T2, Transcriptional enhancer factor TEF-3 (Homo sapiens, UniProt Q15561); assay: Inhibition of Gal4-fused TEAD4 (unknown origin) interaction with YAP expressed in human HeLa cells assessed as basal transcriptional activity level after 6 hrs by nanoluciferase reporter gene assay; assay type: cell-based
T2 sequence (Q15561 whole entry, the tested form may be a part): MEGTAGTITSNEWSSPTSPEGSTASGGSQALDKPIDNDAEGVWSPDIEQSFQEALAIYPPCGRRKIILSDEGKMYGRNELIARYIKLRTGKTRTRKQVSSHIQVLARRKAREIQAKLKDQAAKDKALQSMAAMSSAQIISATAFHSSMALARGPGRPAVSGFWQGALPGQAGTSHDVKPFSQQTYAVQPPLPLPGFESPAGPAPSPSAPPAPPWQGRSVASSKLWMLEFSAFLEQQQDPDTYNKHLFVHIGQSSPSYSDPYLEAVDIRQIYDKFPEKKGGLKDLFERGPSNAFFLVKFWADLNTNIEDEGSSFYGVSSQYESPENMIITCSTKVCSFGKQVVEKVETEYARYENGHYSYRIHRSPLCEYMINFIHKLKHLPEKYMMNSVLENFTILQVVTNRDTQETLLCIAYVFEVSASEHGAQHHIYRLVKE

VSMC [6] = assay: Antiproliferative activity against human VSMC assessed as reduction in EdU incorporation after 18 hrs by Hoechst 33342 staining-based fluorescence assay; assay type: functional, cell-based
HeLa [7] = assay: Inhibition of TEAD in human HeLa cells assessed as reduction in CCN1 m-RNA expression incubated for 2 hrs followed by compound wash out and re-treatment for 4 hrs by NanoGlo assay; assay type: cell-based
VSMC [8] = assay: Inhibition of PGK1 m-RNA expression in rat VSMC at 60 uM by RT-qPCR analysis; assay type: functional, cell-based
In short: (§1)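 Rat aortic VSMCs (male Sprague-Dawley, 10% FCS/DMEM) were treated with 60 μM compound for 6 h; n = 3. Total RNA was reverse-transcribed with random primers and quantified by SYBR Green qPCR. Data were normalized to nonstimulated controls.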

[9] = target: T2, Transcriptional enhancer factor TEF-3; assay: Inhibition of Gal4-fused TEAD4 (unknown origin) interaction with YAP expressed in human HeLa cells assessed as basal transcriptional activity level up to 100 uM after 6 hrs by nanoluciferase reporter gene assay; assay type: cell-based
MCF7 = assay: Antiproliferative activity against human MCF7 assessed as reduction in EdU incorporation up to 40 uM after 24 hrs by Hoechst 33342 staining-based fluorescence assay; assay type: functional, cell-based
[10] = Inhibition of TEAD in rat VSMC assessed as reduction in CTGF m-RNA expression incubated for 2 hrs followed by compound wash out and re-treatment for 4 hrs by NanoGlo assay
[11] = Inhibition of TEAD in rat VSMC assessed as reduction in CCN1 m-RNA expression incubated for 2 hrs followed by compound wash out and re-treatment for 4 hrs by NanoGlo assay
VSMC [12] = assay: Antimigratory activity in […] incubated for overnight followed by media replacement and measured every hour for 24 hrs by phase contrast microscopic analysis; assay type: functional, cell-based
In short: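 IncuCyte real-time scratch wound assay. Cells were seeded in 96-well plates and grown 36 h, then pretreated overnight with compound. Wells were scratched and the medium was replaced with compound-containing medium. Phase-contrast images of the wound were taken hourly for 24 h and relative wound confluence was calculated; n = 4.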

Rattus norvegicus [13] = species: Rattus norvegicus; assay: Inhibition of TEAD in rat VSMC assessed as reduction in THBS m-RNA expression at 60 uM by RT-qPCR analysis; in short: as §1
VSMC [14] = assay: Inhibition of 36B4 m-RNA expression in rat VSMC at 60 uM by RT-qPCR analysis; assay type: functional, cell-based; in short: as §1
Rattus norvegicus [15] = species: Rattus norvegicus; assay: Inhibition of TEAD in rat VSMC assessed as reduction in PAI1 m-RNA expression at 60 uM by RT-qPCR analysis; in short: as §1
Rattus norvegicus [16] = species: Rattus norvegicus; assay: Inhibition of TEAD in rat VSMC assessed as reduction in CCN1 protein expression up to 60 uM by Western blot analysis
In short: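 VSMCs were treated with compound over a concentration range for 16 h; n = 4. CCN1 protein in total cell lysates was measured by Western blot with GAPDH probed alongside.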

Rattus norvegicus [17] = species: Rattus norvegicus; assay: Inhibition of TEAD in rat VSMC assessed as reduction in MYOC m-RNA expression at 60 uM by RT-qPCR analysis; in short: as §1
[18] = target: T1, Transcriptional enhancer factor TEF-1; assay: Inhibition of Gal4-fused TEAD1 (unknown origin) interaction with YAP expressed in human HeLa cells assessed as basal transcriptional activity level after 6 hrs by nanoluciferase reporter gene assay; assay type: cell-based
[19] = target: T3, Serum response factor (Homo sapiens) (UniProt P11831); assay: Inhibition of SRF (unknown origin) mediated VP16 transcription expressed in human HeLa cells assessed as basal transcriptional activity level up to 100 uM after 6 hrs by nanoluciferase reporter gene assay; assay type: cell-based
T3 sequence (whole entry): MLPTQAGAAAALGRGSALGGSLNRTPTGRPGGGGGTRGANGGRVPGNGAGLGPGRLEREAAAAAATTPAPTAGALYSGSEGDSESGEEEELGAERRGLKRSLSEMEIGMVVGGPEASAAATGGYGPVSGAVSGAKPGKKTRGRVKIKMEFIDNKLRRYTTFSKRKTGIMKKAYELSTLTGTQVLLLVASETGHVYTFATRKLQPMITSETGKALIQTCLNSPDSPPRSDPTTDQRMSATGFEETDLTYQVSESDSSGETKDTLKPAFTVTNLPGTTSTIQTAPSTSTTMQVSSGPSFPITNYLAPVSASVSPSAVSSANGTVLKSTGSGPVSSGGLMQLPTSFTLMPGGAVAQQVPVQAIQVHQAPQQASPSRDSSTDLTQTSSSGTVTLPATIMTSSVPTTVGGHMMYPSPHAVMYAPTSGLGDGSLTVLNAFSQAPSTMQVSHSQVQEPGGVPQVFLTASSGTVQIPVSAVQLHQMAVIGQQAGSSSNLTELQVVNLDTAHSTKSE

VSMC [20] = assay: Antiproliferative activity against rat VSMC assessed as reduction in EdU incorporation after 18 hrs by Hoechst 33342 staining-based fluorescence assay; assay type: functional, cell-based
HeLa [21] = assay: Antiproliferative activity against human HeLa cells assessed as reduction in EdU incorporation after 24 hrs by Hoechst 33342 staining-based fluorescence assay; assay type: functional, cell-based
In short: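 Click-iT EdU assay. Cells were treated with compound for 24 h total, with 10 μM EdU present for the final labeling period. Cells were then fixed in 4% formaldehyde, stained for EdU and counterstained with Hoechst 33342 for 20 min. EdU-positive nuclei were counted in at least three fields per well; n = 4.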

Rattus norvegicus [22] = species: Rattus norvegicus; assay: Inhibition of TEAD in rat VSMC assessed as reduction in CCN1 m-RNA expression at 60 uM by RT-qPCR analysis; in short: as §1

T1 sequence (P28347 whole entry, the tested form may be a part): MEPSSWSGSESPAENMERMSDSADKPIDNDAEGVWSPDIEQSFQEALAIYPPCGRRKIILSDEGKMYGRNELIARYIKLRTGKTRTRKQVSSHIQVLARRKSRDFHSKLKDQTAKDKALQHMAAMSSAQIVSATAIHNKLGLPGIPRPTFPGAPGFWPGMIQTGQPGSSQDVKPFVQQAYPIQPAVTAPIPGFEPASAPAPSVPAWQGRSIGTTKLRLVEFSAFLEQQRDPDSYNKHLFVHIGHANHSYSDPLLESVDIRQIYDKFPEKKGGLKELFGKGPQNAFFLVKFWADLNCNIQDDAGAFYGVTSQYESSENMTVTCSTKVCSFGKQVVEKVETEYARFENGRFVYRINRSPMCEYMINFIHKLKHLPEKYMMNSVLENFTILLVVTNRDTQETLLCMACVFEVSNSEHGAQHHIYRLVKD

Cc1ccc2c(c1)c1c3n2CCNC3CCC1 (centres undefined) [PIRLINDOLE]
Kd [1]: 12 µM
Activity [2]: Active
inhibition (HeLa [3]): Dose-dependent effect
inhibition [4]: Active
IC50 [5]: 36 µM
EC50 (VSMC [6]): 1.5 µM
inhibition (HeLa [7]): Dose-dependent effect
inhibition (VSMC [8]): inactive
inhibition [9]: Active
Activity (MCF7): inactive
EC50 [10]: 58 µM
EC50 [11]: 48 µM
Activity (VSMC [12]): Dose-dependent effect
inhibition (Rattus norvegicus [13]): Active
inhibition (VSMC [14]): inactive
inhibition (Rattus norvegicus [15]): Active
inhibition (Rattus norvegicus [16]): Active
inhibition (Rattus norvegicus [17]): Active
IC50 [18]: 40 µM
inhibition [19]: inactive
Activity (VSMC [20]): Dose-dependent effect
EC50 (VSMC [20]): 10 µM
Activity (HeLa [21]): Dose-dependent effect
inhibition (Rattus norvegicus [22]): Active
